UHRF1 binding: UHRF1 methyl-DNA binding inhibition. AID 687016. inhibition, % at 4.4 µM. Q96T88. 370,000 compounds, 0.75% hits. UHRF1 binding to methylated oligo, TR-FRET; in the data active = inhibition above about 21%;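 also: UHRF1 SRA domain binding a hemimethylated CpG hairpin DNA probe; 0% = median of test compound wells and 100% = reference inhibitor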
Arrestin-AP2 inh: blocks beta-arrestin peptide binding to AP2 adaptin; FITC-arrestin peptide / GST-AP2 beads, flow cytometry; AP2 beta2 appendage carries R879A mutation; inhibition, % at 10 µM; 340,000 compounds, 0.31% hits;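 active = inhibition above a set limit, near 3 SD of compounds lacking own fluorescence, cut at about 54% in these data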;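 also: plate controls were DMSO wells for no effect and 5 µM unlabelled arrestin peptide for full effect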
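System: GST-AP2 R879A bound to glutathione beads, E. coli-expressed. Also added: 50 nM FITC-arrestin peptide. Schedule: compound with beads 12 min RT, then probe 1 h RT. Signal: bead flow cytometry, FITC channel. Read-out basis: percent response.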
Rin1-Abl PPI inh: inhibitors of human Rin1-Abl protein interaction; P00519+Q13671; TR-FRET Rin1/Abl binding, biochemical; inhibition, % at 7.35 µM; 360,000 compounds, 0.4% hits; in the data active = inhibition above about 5%, passing the limit was not always enough
B2AR ag: human beta-2 adrenergic receptor agonism by FAP | P07550 | Am2.2-beta2AR cells, FAP receptor internalization, flow cytometry | response, % (concentration not given with the values) | 340,000 compounds, 0.43% hits;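 active = response above a set limit, near 3 SD of response in nonfluorescent compounds, cut at about 42% in these data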
ABHD5-PLIN5 inh: blocks binding of human ABHD5 to perilipin-5. Q00G26+Q8WTS1. Split G. princeps luciferase complementation, luminescence, 4 h. inhibition, % at 4 µM. 360,000 compounds, 0.78% hits;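 active = inhibition above the mean inhibition across every tested compound plus 3 SD, cut at about 22% in these data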;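 also: 0% = DMSO only wells and the 100% control is not disclosed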
Target sequence (Q00G26 whole entry, looked up): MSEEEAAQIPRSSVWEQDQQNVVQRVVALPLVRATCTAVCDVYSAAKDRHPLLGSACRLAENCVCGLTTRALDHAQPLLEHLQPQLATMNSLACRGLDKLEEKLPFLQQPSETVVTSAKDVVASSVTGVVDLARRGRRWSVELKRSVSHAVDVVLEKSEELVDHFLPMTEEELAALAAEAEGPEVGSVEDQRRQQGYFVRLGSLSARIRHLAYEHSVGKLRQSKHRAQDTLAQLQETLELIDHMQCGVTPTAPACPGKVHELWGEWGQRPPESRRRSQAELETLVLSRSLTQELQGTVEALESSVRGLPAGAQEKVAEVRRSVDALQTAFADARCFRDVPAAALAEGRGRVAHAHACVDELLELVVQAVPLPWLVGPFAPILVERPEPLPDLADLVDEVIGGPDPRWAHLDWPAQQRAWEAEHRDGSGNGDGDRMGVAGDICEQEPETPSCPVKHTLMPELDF
Target sequence (Q8WTS1 whole entry, looked up): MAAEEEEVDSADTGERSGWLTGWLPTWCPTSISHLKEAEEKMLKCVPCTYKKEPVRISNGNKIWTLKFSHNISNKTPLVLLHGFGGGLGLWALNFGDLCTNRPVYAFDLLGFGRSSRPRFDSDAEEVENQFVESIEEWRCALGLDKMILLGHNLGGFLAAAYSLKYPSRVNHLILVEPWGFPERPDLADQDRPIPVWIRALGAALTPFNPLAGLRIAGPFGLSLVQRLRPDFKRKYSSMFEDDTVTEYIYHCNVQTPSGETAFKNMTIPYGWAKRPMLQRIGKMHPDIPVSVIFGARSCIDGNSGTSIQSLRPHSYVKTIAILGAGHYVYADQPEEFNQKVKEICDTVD
MBD2 inh: MBD2-methylated oligo binding inhibition; TR-FRET, MBD2 binding to methylated oligonucleotide; Q9UBB5; 370,000 compounds, 0.31% hits; inhibition, % at 4.4 µM; in the data active = inhibition above about 13%
Rin1 Abl conf: Rin1-Abl interaction inhibition confirmation. inhibition, % at 7.35 µM. AID 602124. shares compounds with Rin1-Abl PPI inh. 1,300 compounds, 49% hits. TR-FRET Rin1-Abl binding, purified proteins
GFP quencher: counter-screen for Rin1-Abl inhibitors: GFP fluorescence quenchers; 1,300 compounds, 8.5% hits; inhibitors/quenchers counterscreen; AID 602125; shares compounds with Rin1-Abl PPI inh; inhibition, % at 6.75 µM;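 also: ABL1-eGFP fusion protein alone without its partner RIN1-SBP; 0% = protein with vehicle and 100% = wells lacking protein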
GFP quench DR: quenches GFP in dose response, Rin1-Abl counter-screen; shares compounds with Rin1-Abl PPI inh; GFP fluorescence interference/quenching counterscreen; IC50, µM; 230 tested, under 10 active; call rule not given here;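 also: ABL1-eGFP fusion protein alone without its RIN1 binding partner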
Active calls of the source: *; nt = no result shown. Shown are actives, neighbours in structure and some others; about 2.5% of the full set was active somewhere. Rule as the data show it, unless noted: active = inhibition above about 6.5%; inactive = the rest.

SMILES | UHRF1 binding | Arrestin-AP2 inh | Rin1-Abl PPI inh | B2AR ag | ABHD5-PLIN5 inh | MBD2 inh | Rin1 Abl conf | GFP quencher | others
Cn1cc(SCC(=O)Nc2nc3ccccc3s2)c2ccccc21 | -2 | 0 | 7.0* | 15 | -1 | -2 | -2 | 2
Cc1nc(SCC(=O)N2CC(C)OC(C)C2)nc(C)c1C (stereo not drawn) | 2 | 17 | 8.3* | -3 | -3 | 1 | 9.5* | 0
O=C1CCC[C@H]2C[C@H](NCc3cccc(I)c3)CC[C@]23CCCN13 | -1 | nt | nt | nt | nt | -5 | nt | nt
C=CCCC(=O)N[C@H]1CC[C@@]23CCCN2C(=O)CCC[C@H]3[C@H]1CCC | 2 | nt | nt | nt | nt | 0 | nt | nt
COc1ccc(NC(=O)CN(C)C(=O)c2ccc3c(c2)CC(c2ccccc2)OC3=O)cc1 (stereo not drawn) | 10 | nt | 8.1* | nt | -2 | 12 | -2 | 0
COc1ccc(N2CCN(C(=O)CSc3nnc(-c4cccnc4)n3-c3ccccc3)CC2)cc1 | 0 | 22 | 8.1* | -7 | 2 | 1 | 5 | 0
Cc1sc(NC(=S)NC(=O)c2ccccc2)c(C#N)c1C | 3 | 24 | -1 | -6 | -8 | 5 | nt | nt
O=S(=O)(Nc1nccs1)c1ccc(Br)cc1 | -1 | 18 | 11* | 2 | 1 | 2 | -2 | 0
Cc1ccc2cc(CN(CCCN(C)C)C(=O)NCc3ccccc3)c(=O)[nH]c2c1C | -2 | 2 | 3 | -1 | 9 | -1 | nt | nt
CCOC(=O)c1csc(NC(=O)C2CCCN(S(=O)(=O)c3ccccc3)C2)n1 (stereo not drawn) | 8 | nt | nt | nt | nt | 1 | nt | nt
Cc1cc(C)n(C(=O)CCCCCCCC(=O)n2nc(C)cc2C)n1 | -1 | -3 | 0 | 0 | 2 | -2 | nt | nt
O=Cc1ccc([B-](F)(F)F)o1 | 4 | nt | nt | nt | nt | 0 | nt | nt
O=C(NCCc1ccc(Cl)cc1)C1CC(=O)N(C2CCCC2)C1 (stereo not drawn) | 2 | 5 | 15* | -3 | -7 | -3 | -1 | 2
CC(C)n1cc(CN2CCC(C(=O)Nc3cccc(-c4cccc(Cl)c4)c3)CC2)cn1 | 4 | -17 | 11* | -4 | 10 | 12 | 25* | -1 | GFP quench DR=>68
CC(=O)NN1C(=O)/C(=C/c2ccc(Br)o2)SC1=S | 10 | 19 | 6.5* | -2 | 1 | 2 | -2 | 0
O=[N+]([O-])c1ccccc1S(=O)(=O)N1CCC(c2cn3ccccc3n2)CC1 | 1 | nt | nt | nt | nt | -1 | nt | nt
CN(CCc1ccccc1)C(=O)c1ccc(NC(=O)Cc2ccc(NC(=O)C3CCN(C(=O)C4CCC4)CC3)cc2)cc1 | -3 | 4 | 27* | 0 | 0 | 6 | 26* | 2 | GFP quench DR=>67
CCCC(=O)Nc1ccc(N2CCN(C(=O)c3cc4ccccc4o3)CC2)cc1 | 0 | 9 | 11* | -12 | 7 | 0 | 8.1* | 1
COc1ccc(N2CCN(CCCNC(=O)CCOC(C)(C)C)CC2)cc1 | -1 | nt | nt | nt | nt | -3 | nt | nt
O=C(O)C(c1ccccc1)N1C(=O)/C(=C\c2ccc(-c3ccc(Br)cc3)o2)SC1=S (stereo not drawn) | 1 | 14 | 2 | -108 | 6 | 7 | nt | nt
COC(=O)[C@]12C[C@H](CC(=O)NCc3cccc4ccccc34)C(=O)N(Cc3ccco3)C1=C[C@H](C(C)C)O[C@@H]2C1CC1 | -2 | nt | nt | nt | nt | 0 | nt | nt
CN1[C@@H](Cc2ccccc2)COc2cccc(F)c2S1(=O)=O | -3 | nt | nt | nt | nt | -8 | nt | nt
COc1ccc(OC)c(NC(=O)Cc2ccc(NC3=NC4CS(=O)(=O)CC4S3)cc2)c1 (stereo not drawn) | 0 | 11 | 22* | 0 | 4 | 4 | 27* | -4 | GFP quench DR=>67
CC1(C)Cc2nc3nc(SCC(=O)NCCc4ccccc4)n(-c4ccccc4)c(=O)c3cc2CO1 | 1 | 36 | 8.2* | 4 | 11 | 0 | 6 | 2
Nc1nccnc1C(=O)OCC(=O)NNC(=O)c1ccccc1 | -2 | -3 | 8.2* | -4 | -4 | -5 | 0 | 2
SMILES | UHRF1 binding | Arrestin-AP2 inh | Rin1-Abl PPI inh | B2AR ag | ABHD5-PLIN5 inh | MBD2 inh | Rin1 Abl conf | GFP quencher | others
CCOC(=O)[C@@]12CCC3=C1N(CCC3)C(=O)[C@H](CC(=O)N1CCSCC1)C2 | 0 | nt | nt | nt | nt | 3 | nt | nt
O=C(O)c1ccc(COc2ccccc2Cl)cc1 | 1 | 2 | 5.0* | 10 | 8 | -3 | 0 | 0
O=C(O)c1ccc(-c2ncc[nH]2)cc1 | 0 | 36 | 9.3* | 9 | -13 | 4 | 1 | 0
CC1(C2CC2)NC(=O)N(CC(=O)N2CCN(c3cccc(C(F)(F)F)c3)CC2)C1=O (stereo not drawn) | 5 | 22 | 8.6* | 1 | 1 | -2 | -2 | 1
CS/C(=N\S(=O)(=O)c1cccs1)Nc1ccc(F)c(Cl)c1 | 2 | 16 | 5.0* | 1 | 11 | 4 | -3 | 1
CC1=NN(c2ccc(S(=O)(=O)O)cc2Cl)C(=O)C1 | -8 | -4 | 1 | -2 | -5 | -5 | nt | nt
Cc1ccc(C(=O)N[C@H](C(=O)Nc2cc(Cl)cc(Cl)c2)C(C)C)cc1 | 5 | 1 | 5.8* | -2 | -3 | 3 | -1 | -1
CN=c1scc(-c2ccccc2F)n1/N=C/c1ccc(O)c(O)c1O | 0 | 11 | 6.3* | 101* | -6 | -1 | 8.8* | 6.7*
CCOc1ccc2c(ccc(/C=C/c3cc(C)c4cccnc4c3O)[n+]2C)c1 | nt | 40 | 40* | 106* | 26* | nt | 56* | 59*
Oc1c(Br)cc(Br)c2cccnc12 | -10 | -2 | 3 | 15 | -2 | -7 | nt | nt
O=C(O)c1ccccc1N=Cc1c(O)n(-c2nccs2)c(=O)c2ccccc12 | 0 | 7 | -4 | -1 | -2 | -8 | nt | nt
O=C(/C=C/c1cccc([N+](=O)[O-])c1)NCc1ccc2c(c1)OCO2 | 14 | 3 | -4 | -11 | -2 | 10 | nt | nt
COc1ccc(NC(=S)Nc2ncccc2C)cc1OC | -2 | 1 | 0 | 3 | -8 | -2 | nt | nt
O=C(Nc1ccc(C(=O)O)cc1)/C(=C\c1ccccc1)NC(=O)c1ccco1 | 6 | 24 | 8.6* | -9 | 2 | -3 | -2 | -1
COC(=O)c1ccc2nc(-c3ccc(C)cc3)c(Cc3ccsc3)n2c1 | 20 | nt | 2 | nt | 7 | -2 | nt | nt
Cc1ccccc1NC(=O)OC1CCC12CCCCC2 (stereo not drawn) | -4 | nt | nt | nt | nt | 7 | nt | nt
CCC(C)(C)n1nnnc1CN(Cc1ccc(Cl)cc1)Cc1ccco1 | 1 | 4 | 2 | 6 | 4 | 0 | nt | nt
CCCCOCCCNC(=O)C[C@H]1C[C@@]2(C(=O)OC)C(=C[C@H](C3CCCC3)O[C@@H]2C)N(Cc2cccc3ccccc23)C1=O | 2 | nt | nt | nt | nt | -4 | nt | nt
CC(=O)OC12CCCN(C1)/C(=C/c1cccc(N(C)C)c1)C2 (stereo not drawn) | -1 | nt | nt | nt | nt | -4 | nt | nt

Bioassay records: PubChem, several laboratories
